The record followed here is ChEMBL document CHEMBL4311948, “Exploring the Natural Piericidins as Anti-Renal Cell Carcinoma Agents Targeting Peroxiredoxin 1” (J Med Chem, 2019).

Data set [1] has as its system ACHN. Put plainly: Cytotoxicity against human ACHN cells assessed as reduction in cell viability measured after 72 hrs by CCK8 assay. In kind it is functional, cell-based. The essentials: (§1)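 Cells were grown in 10% FBS medium: MEM for ACHN, RPMI1640 for OS-RC-2 and 786-O, DMEM for HK-2. They were seeded at 400–800 cells/well in 384-well plates and treated with a range of compound concentrations or solvent control, with sorafenib as positive control. After 72 h, CCK-8 absorbance was read at 450 nm in triplicate, and IC50 was taken from dose-response curves.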
A general note: Tetrazolium assays rely on reduction of a dye to a coloured formazan, in cell work by metabolically active cells.

The test system of the next data set is OS-RC-2. Nature of the data set: Cytotoxicity against human OS-RC2 cells assessed as reduction in cell viability measured after 72 hrs by CCK8 assay. The data set is classed as functional, cell-based. To be noted: OS-RC-2, 72 h. The method, boiled down:
as §1

The subject of a further data set is 786-0. Nature of the data set: Cytotoxicity against human 786-O cells assessed as reduction in cell viability measured after 72 hrs by CCK8 assay. In kind it is functional, cell-based. To be noted: 786-0, 72 h. The method, boiled down:
as §1

The next data set deals with HK-2. Nature of the data set: Cytotoxicity against human HK2 cells assessed as reduction in cell viability measured after 72 hrs by CCK8 assay. The data set is classed as cell-based. To be noted: HK-2, 72 h. The method, boiled down: as §1
In data set [2] the test system is ACHN. Put plainly: Cytotoxicity against human ACHN cells harboring shPRDX1 gene assessed as reduction in cell viability measured after 72 hrs by CCK8 assay. The data set is classed as functional, cell-based. The essentials:
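Transfectants were selected with puromycin (1 μg/mL), and knockdown was confirmed by immunoblot. Viability was read by CCK-8 after 72 h of compound exposure in 384-well plates at 400–800 cells/well in MEM with 10% FBS, and IC50 was taken from dose-response curves.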

Data set [3] deals with ACHN. Put plainly: Antitumor activity against human ACHN cells xenografted in Balb/c nu/nu mouse assessed as tumor weight at 50 mg/kg, ip administered once daily for 21 days measured post-last dose by caliper method (reference value: 0.55 +/- 0.13 g). In kind it is functional. In general terms: In xenograft studies the graft and the host belong to different species.
Data set [4] is described as follows: Toxicity in Balb/c nu/nu mouse xenografted with human ACHN cells assessed as effect on survival at 50 mg/kg, ip administered once daily for 21 days. The data set is classed as organism-based. To be noted: in vivo, 504 h. The method, boiled down:
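Nude mice (Balb/c nu/nu) bearing ACHN flank xenografts received sorafenib tosylate 50 mg/kg, given as a 10× stock in Cremophor EL diluted in PBS. Treatment alongside PBS control for three weeks. Survival and body weight monitored.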

A short description of data set [5]: Toxicity in Balb/c nu/nu mouse xenografted with human ACHN cells assessed as decrease in body weight at 50 mg/kg, ip administered once daily for 21 days. To be noted: in vivo, 504 h.
In data set [6] the test system is ACHN. Nature of the data set: Down regulation of EGFR mRNA expression in human ACHN cells at 25 to 50 nM measured after 24 hrs by qRT-PCR analysis. In kind it is functional, cell-based. In general terms: Quantitative PCR measures a nucleic acid by following its amplification.
Data set [7] relates to ACHN. Nature of the data set: Down regulation of SOD2 mRNA expression in human ACHN cells at 25 to 50 nM measured after 24 hrs by qRT-PCR analysis. In kind it is functional, cell-based.
Data set [8] has as its system ACHN. Nature of the data set: Down regulation of ETS1 mRNA expression in human ACHN cells at 25 to 50 nM measured after 24 hrs by qRT-PCR analysis. In kind it is functional, cell-based.
The test system of data set [9] is ACHN. Nature of the data set: Down regulation of HK2 mRNA expression in human ACHN cells at 25 to 50 nM measured after 24 hrs by qRT-PCR analysis. In kind it is functional, cell-based.
Data set [10] concerns ACHN. Put plainly: Down regulation of SLC2A1 mRNA expression in human ACHN cells at 25 to 50 nM measured after 24 hrs by qRT-PCR analysis. In kind it is functional, cell-based.
The test system of data set [11] is ACHN. Nature of the data set: Down regulation of LDHA mRNA expression in human ACHN cells at 25 to 50 nM measured after 24 hrs by qRT-PCR analysis. In kind it is functional, cell-based.
Data set [12] has as its system ACHN. Put plainly: Down regulation of MET mRNA expression in human ACHN cells at 25 to 50 nM measured after 24 hrs by qRT-PCR analysis. The data set is classed as functional, cell-based.
The test system of data set [13] is ACHN. Nature of the data set: Down regulation of HIF1A mRNA expression in human ACHN cells at 25 to 50 nM measured after 24 hrs by qRT-PCR analysis. The data set is classed as functional, cell-based.
The subject of data set [14] is ACHN. Nature of the data set: Up regulation of PRDX1 mRNA expression in human ACHN cells at 25 to 50 nM measured after 24 hrs by qRT-PCR analysis. The data set is classed as functional, cell-based.
For data set [15], the target named is T1, Peroxiredoxin-1 (Homo sapiens) (UniProt Q06830).
T1 sequence (whole entry): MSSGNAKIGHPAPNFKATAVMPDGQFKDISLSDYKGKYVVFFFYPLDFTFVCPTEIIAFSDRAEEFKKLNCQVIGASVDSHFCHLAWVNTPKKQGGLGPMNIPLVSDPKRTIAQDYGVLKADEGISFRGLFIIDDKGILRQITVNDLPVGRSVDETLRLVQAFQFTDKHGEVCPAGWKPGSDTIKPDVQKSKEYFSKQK
Nature of the data set: Activation of PRDX1 in human ACHN cells assessed as reduction in reactive oxygen species level at 25 to 50 nM measured after 24 hrs by Cell-rox reagent-based flow cytometry. The method, boiled down: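 ACHN cells grown 24 h in MEM + 10% FBS, reseeded at 2 × 10^4 cells/well and exposed to 0, 25 or 50 nM for 24 h. Harvested cells loaded with CellROX oxidative stress reagent 5 μM, 30 min at 37 °C in the dark, then read by flow cytometry. shPRDX1 line: stable knockdown selected with puromycin (1 μg/mL) before dosing. Mean ± SD.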

For data set [16], the system named is ACHN. Put plainly: Selectivity ratio of IC50 for cytotoxicity against human ACHN cells harboring shPRDX1 gene to IC50 for Cytotoxicity against human ACHN cells. In kind it is functional.
Data set [17] relates to ACHN. Put plainly: Up regulation of nuclear PRDX1 expression in human ACHN cells at 25 to 50 nM measured after 24 hrs by immunoblot analysis. The data set is classed as functional, cell-based. The essentials:
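ACHN cells treated 24 h with 25 or 50 nM, then nuclear and cytosolic extracts prepared. Lysis in RIPA buffer, BCA quantitation, 30–50 μg protein resolved on 10% or 12% gels. Blotted with anti-PRDX1 (1:1000) and β-actin (1:3000), band ratio PRDX1/β-actin reported as fold change. Mean ± SD.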

Data set [18] concerns the target T1, Peroxiredoxin-1 (Homo sapiens). Put plainly: Induction of PRDX1 nuclear translocation in human ACHN cells at 25 to 50 nM measured after 24 hrs by DAPI staining-based microscopic analysis. In kind it is cell-based. The essentials: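 ACHN cells exposed 24 h to 25 or 50 nM, fixed in 4% paraformaldehyde 10 min and permeabilised with 0.5% Triton X-100. Blocked with 10% FBS, 4 °C, 12 h. Stained with anti-PRDX1 overnight, FITC secondary 2 h RT, DAPI nuclear counterstain. Confocal imaging scored mean fluorescence intensity (n = 9).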

The target of another data set is T2, Peroxiredoxin-1 (Homo sapiens, UniProt Q06830).
T2 sequence (Q06830 whole entry): T1 sequence (whole entry)
Nature of the data set: Binding affinity to full-length human PRDX1 by surface plasmon resonance analysis. The method, boiled down: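 Full-length human PRDX1 immobilised on a CM5 chip (Biacore T100). Analyte concentration series diluted in 10 mM Hepes pH 7.4, injected over the protein surface and a protein-free reference surface in a single step.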

For data set [19], the system named is ACHN. Put plainly: Antitumor activity against human ACHN cells xenografted in Balb/c nu/nu mouse assessed as tumor weight at 0.8 mg/kg, ip administered once daily for 21 days measured post-last dose by caliper method (reference value: 0.55 +/- 0.13 g). The data set is classed as functional. The method, boiled down: (§2)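 Male athymic Balb/c nu/nu mice, four weeks old, acclimatised 1 week. 10^7 ACHN cells in 0.2 mL PBS injected into the right flank. At about 150 mm3, mice randomised into PBS control or 0.8 mg/kg groups, dosed ip daily for three weeks. Tumours measured by caliper (volume = 0.5 × L × W²) with body weight recorded. Endpoint tumour weight, sections stained by H&E and TUNEL. Tissue lysed for immunoblot.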

Data set [20] can be described thus: Toxicity in Balb/c nu/nu mouse xenografted with human ACHN cells assessed as effect on survival at 0.8 mg/kg, ip administered once daily for 21 days. The data set is classed as organism-based. To be noted: in vivo, 504 h. The essentials: as §2
Data set [21] in a line: Toxicity in Balb/c nu/nu mouse xenografted with human ACHN cells assessed as decrease in body weight at 0.8 mg/kg, ip administered once daily for 21 days. The data set is classed as organism-based. To be noted: in vivo, 504 h. The essentials: as §2
Data set [22] has as its system Mus musculus. Nature of the data set: Up regulation of PRDX1 expression in human ACHN cells xenografted Balb/c nu/nu mouse at 0.8 mg/kg, ip administered once daily for 21 days measured post-last dose by immunoblot analysis. In kind it is functional, organism-based. The essentials:
as §2

For data set [23], the system named is Mus musculus. Nature of the data set: Up regulation of PRDX1 mRNA expression in human ACHN cells xenografted Balb/c nu/nu mouse at 0.8 mg/kg, ip administered once daily for 21 days measured post-last dose by qRT-PCR analysis. The data set is classed as functional, organism-based.
In data set [24] the test system is ACHN. Nature of the data set: Antitumor activity against human ACHN cells xenografted in Balb/c nu/nu mouse assessed as tumor growth inhibition at 0.8 mg/kg, ip administered once daily for 21 days measured post-last dose by TUNEL staining-based assay. The data set is classed as functional, organism-based. The method, boiled down:
as §2

Data set [25] relates to ACHN. Put plainly: Antitumor activity against human ACHN cells xenografted in Balb/c nu/nu mouse assessed as tumor growth inhibition at 0.8 mg/kg, ip administered once daily for 21 days measured post-last dose by H and E staining-based assay. The data set is classed as functional, organism-based. The method, boiled down:
as §2

Calls of active or inactive are those of the source. No cut-off for these calls is given here.

For `CNC(=O)c1cc(Oc2ccc(NC(=O)Nc3ccc(Cl)c(C(F)(F)F)c3)cc2)ccn1` [SORAFENIB], the IC50 was 3.3 µM in the data set on ACHN [1]; 14 µM in the data set on OS-RC-2; 13 µM in the data set with 786-0; 2.6 µM in the data set with HK-2; “Not Active” in the data set on ACHN [2] (achn). Further, the Activity with ACHN [3] is given as 0.12 g; in [4], “Non-Toxic”; in data set [5], “Toxic”.

As for `C/C=C(\C)[C@H](O[C@@H]1O[C@H](CO)[C@@H](O)[C@H](O)[C@H]1O)[C@H](C)/C=C(C)/C=C/C/C(C)=C/Cc1nc(OC)c(OC)c(O)c1C`, the IC50 with ACHN [1] is 0.21 µM; in the data set on OS-RC-2, above 100 µM; in the data set on 786-0 it was above 100 µM; in the data set on HK-2 it was above 100 µM; in the data set on ACHN [2] (Homo sapiens, ACHN, 72 h, read-out: IC50), 0.96 µM. Besides, the result in the data set on ACHN [6], in the data set on ACHN [7], in the data set on ACHN [8], in the data set on ACHN [9], in the data set with ACHN [10] and in the data set on ACHN [11] was Active. The result (in the data set on ACHN [12]; in the data set with ACHN [13]; in the data set on ACHN [14]; in data set [15]; with ACHN [17]; in [18]) was Active. The outcome with Mus musculus [22] and with Mus musculus [23] was Active. Moreover, in the data set with ACHN [16], the “Ratio IC50” value is 4. Further, binding at Peroxiredoxin-1 was characterised by a dissociation constant (Kd) of 1.83 µM. In addition, the Activity is 0.23 g in the data set with ACHN [19], “Non-Toxic” in [20] and “Non-Toxic” in [21]. Moreover, the TGI entry in the data set on ACHN [24] and in the data set with ACHN [25] was “Active” each time.

As a reminder, the IC50 is the concentration that inhibits the measured activity by half. The term Kd denotes the free concentration of one partner at which half of the binding sites on the other are occupied at equilibrium, for simple one-to-one binding.
